Measured values published in ChEMBL document CHEMBL5338787, “Discovery of Novel Bruton's Tyrosine Kinase PROTACs with Enhanced Selectivity and Cellular Efficacy” (J Med Chem, 2023).
Calls of active or inactive are those of the source. The calls are words filed in the database; no cut-off is given here.

Tests used:
[1] = target: T1, Zinc finger protein 280D (Homo sapiens) (UniProt Q6N043); assay: Degradation of […] in human TMD8 cells by measuring protein level at 111 nM for 6 hrs using label free proteomic analysis; type: cell-based
T1 sequence (whole entry): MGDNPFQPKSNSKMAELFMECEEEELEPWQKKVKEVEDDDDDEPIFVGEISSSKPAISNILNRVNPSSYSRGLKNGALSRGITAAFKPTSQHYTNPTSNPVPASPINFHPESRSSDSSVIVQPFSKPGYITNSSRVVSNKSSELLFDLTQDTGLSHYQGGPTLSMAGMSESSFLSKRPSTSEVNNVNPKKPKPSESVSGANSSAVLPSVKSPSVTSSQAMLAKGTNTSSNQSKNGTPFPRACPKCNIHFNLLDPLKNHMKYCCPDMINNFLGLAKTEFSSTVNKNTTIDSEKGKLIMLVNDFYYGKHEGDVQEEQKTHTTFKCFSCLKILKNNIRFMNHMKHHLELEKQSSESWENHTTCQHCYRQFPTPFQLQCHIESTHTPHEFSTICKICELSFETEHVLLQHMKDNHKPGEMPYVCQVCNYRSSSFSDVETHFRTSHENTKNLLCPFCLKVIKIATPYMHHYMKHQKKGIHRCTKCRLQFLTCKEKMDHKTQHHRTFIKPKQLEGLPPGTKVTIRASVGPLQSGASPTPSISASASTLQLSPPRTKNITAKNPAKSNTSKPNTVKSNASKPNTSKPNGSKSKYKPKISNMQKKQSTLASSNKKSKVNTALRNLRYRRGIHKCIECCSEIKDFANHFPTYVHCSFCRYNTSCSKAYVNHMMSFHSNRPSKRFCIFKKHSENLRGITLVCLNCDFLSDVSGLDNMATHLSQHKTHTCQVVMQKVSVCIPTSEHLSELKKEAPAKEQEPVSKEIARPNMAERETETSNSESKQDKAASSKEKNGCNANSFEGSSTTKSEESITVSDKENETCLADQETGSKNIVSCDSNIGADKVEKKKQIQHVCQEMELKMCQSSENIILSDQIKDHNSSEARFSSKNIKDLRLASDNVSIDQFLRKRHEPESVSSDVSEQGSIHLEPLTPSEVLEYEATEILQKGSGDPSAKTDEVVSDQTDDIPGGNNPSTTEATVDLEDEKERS
How it was run: (§1)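 TMD8 cells (2 × 10^6) given 111 nM or DMSO for 6 h in duplicate. Lysed in 5% SDS/50 mM TEAB pH 8.5. 200 μg protein reduced (10 mM DTT, 55 °C, 30 min), alkylated (50 mM iodoacetamide), S-Trap processed, then LC-MS/MS. Label-free matched-peptide quantitation against DMSO, human UniProt; Benjamini–Hochberg-corrected p-values.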

[2] = test system: TMD8; assay: Cytotoxicity against human TMD8 cells incubated for 48 hrs by celltitre glo 2.0 assay; type: functional, cell-based; conditions: TMD8, 48 h
[3] = target: Eukaryotic peptide chain release factor GTP-binding subunit ERF3A (Homo sapiens) (UniProt P15170); assay: Degradation of […] in human TMD8 cells by measuring protein level at 111 nM for 6 hrs using label free proteomic analysis; type: cell-based; how it was run: as §1
[4] = Cytotoxicity against human MINO cells incubated for 48 hrs by celltitre glo 2.0 assay; type: functional, cell-based
[5] = target: DNA-binding protein Ikaros (Homo sapiens) (UniProt Q13422); assay: Degradation of IKZF1 in human TMD8 cells by measuring protein level at 111 nM for 6 hrs using label free proteomic analysis; type: cell-based; how it was run: as §1
[6] = target: Tyrosine-protein kinase CSK (Homo sapiens) (UniProt P41240); assay: Degradation of CSK in human TMD8 cells by measuring protein level at 111 nM for 6 hrs using label free proteomic analysis; type: cell-based; how it was run: as §1
[7] = target: Zinc finger protein Aiolos (Homo sapiens) (UniProt Q9UKT9); assay: Degradation of IKZF3 in human TMD8 cells by measuring protein level at 111 nM for 6 hrs using label free proteomic analysis; type: cell-based; how it was run: as §1
[8] = target: Tyrosine-protein kinase FRK (Homo sapiens) (UniProt P42685); assay: Degradation of FRK in human TMD8 cells by measuring protein level at 111 nM for 6 hrs using label free proteomic analysis; type: cell-based; how it was run: as §1
[9] = target: T2, Protein cereblon/Tyrosine-protein kinase BTK (Homo sapiens, UniProt Q06187+Q96SW2); assay: PROTAC activity at BTK/CRBN protein protein interaction in human JeKo-1 cell assessed as degradation of BTK incubated for 17 hrs measured by Western blot analysis relative to control; type: cell-based
How it was run: (§2)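 Ramos or JeKo-1 cells (2 × 10^6 per well) were exposed for 17 h to 3000–0.15 nM PROTAC in 3-fold steps. Cells were lysed and analysed by western blot, with BTK normalised to β-actin. DC50 and Dmax come from the dose-response; DC50 is the mean ± SD of two independent experiments.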
Target sequence in this assay (Q06187 2-659 limits assumed): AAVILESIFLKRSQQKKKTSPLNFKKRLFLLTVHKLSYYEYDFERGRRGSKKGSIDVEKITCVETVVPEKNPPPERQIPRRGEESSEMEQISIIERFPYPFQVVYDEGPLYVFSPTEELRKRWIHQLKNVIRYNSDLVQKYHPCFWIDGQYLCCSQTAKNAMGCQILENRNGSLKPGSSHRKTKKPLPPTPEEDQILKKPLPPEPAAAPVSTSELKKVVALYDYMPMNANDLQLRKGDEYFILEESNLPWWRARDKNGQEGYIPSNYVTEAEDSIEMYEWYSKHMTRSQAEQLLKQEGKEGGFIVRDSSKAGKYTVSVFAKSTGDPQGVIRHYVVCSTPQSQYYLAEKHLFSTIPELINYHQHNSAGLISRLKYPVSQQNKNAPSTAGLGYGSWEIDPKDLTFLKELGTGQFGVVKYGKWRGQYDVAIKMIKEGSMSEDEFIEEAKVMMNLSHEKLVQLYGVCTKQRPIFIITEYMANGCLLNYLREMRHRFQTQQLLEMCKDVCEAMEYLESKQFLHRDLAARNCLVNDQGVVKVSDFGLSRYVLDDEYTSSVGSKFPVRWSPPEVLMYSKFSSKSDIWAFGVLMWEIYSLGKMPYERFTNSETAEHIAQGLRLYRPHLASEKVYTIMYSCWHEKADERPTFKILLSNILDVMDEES
Target sequence in this assay (Q96SW2 whole entry partner): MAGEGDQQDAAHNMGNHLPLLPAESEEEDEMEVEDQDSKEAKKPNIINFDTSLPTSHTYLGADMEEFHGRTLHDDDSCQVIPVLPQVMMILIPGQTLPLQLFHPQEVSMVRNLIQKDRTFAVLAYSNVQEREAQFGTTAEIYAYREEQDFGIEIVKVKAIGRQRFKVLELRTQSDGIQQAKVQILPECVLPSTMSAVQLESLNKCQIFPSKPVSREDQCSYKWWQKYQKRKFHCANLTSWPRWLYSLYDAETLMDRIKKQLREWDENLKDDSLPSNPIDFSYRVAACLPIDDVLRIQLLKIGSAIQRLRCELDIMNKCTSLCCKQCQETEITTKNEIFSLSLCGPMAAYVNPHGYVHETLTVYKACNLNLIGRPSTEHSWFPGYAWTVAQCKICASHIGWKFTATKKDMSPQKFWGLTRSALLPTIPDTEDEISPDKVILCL

[10] = target: T2, Protein cereblon/Tyrosine-protein kinase BTK; assay: PROTAC activity at BTK/CRBN protein protein interaction in human Ramos cell assessed as degradation of BTK incubated for 17 hrs measured by Western blot analysis; type: cell-based; how it was run: as §2
Target sequence in this assay (Q06187 whole entry): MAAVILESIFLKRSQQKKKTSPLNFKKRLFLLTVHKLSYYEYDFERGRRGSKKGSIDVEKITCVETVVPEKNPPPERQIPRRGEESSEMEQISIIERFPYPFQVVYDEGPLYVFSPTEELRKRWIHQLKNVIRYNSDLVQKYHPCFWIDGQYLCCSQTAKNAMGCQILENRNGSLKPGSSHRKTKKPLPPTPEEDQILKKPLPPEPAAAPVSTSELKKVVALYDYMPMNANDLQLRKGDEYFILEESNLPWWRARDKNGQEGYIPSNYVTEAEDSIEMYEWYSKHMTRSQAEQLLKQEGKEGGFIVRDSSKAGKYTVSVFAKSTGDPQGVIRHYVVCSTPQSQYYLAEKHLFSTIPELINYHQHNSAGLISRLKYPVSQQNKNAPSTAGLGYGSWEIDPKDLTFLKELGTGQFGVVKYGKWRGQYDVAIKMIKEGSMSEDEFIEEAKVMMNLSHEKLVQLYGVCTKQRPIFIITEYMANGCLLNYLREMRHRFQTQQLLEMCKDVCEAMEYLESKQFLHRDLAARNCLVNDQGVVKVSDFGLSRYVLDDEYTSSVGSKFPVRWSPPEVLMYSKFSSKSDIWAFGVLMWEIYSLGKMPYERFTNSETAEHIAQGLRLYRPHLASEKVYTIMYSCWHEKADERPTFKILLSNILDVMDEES
Target sequence in this assay (Q96SW2 whole entry): as the sequence (Q96SW2 whole entry partner) above

[11] = target: T2, Protein cereblon/Tyrosine-protein kinase BTK; assay: PROTAC activity at BTK/CRBN protein protein interaction in human JeKo-1 cell assessed as degradation of BTK incubated for 17 hrs measured by Western blot analysis; type: cell-based; how it was run: as §2
Target sequence in this assay (Q06187 whole entry): as the sequence (Q06187 whole entry) above
Target sequence in this assay (Q96SW2 whole entry): as the sequence (Q96SW2 whole entry partner) above

[12] = target: T2, Protein cereblon/Tyrosine-protein kinase BTK; assay: PROTAC activity at BTK/CRBN protein protein interaction in human Ramos cell assessed as degradation of BTK incubated for 17 hrs measured by Western blot analysis relative to control; type: cell-based; how it was run: as §2
Target sequence in this assay (Q06187 2-659 limits assumed): as the sequence (Q06187 2-659 limits assumed) above
Target sequence in this assay (Q96SW2 whole entry partner): as the sequence (Q96SW2 whole entry partner) above

[13] = target: T3, Tyrosine-protein kinase BTK (Homo sapiens, UniProt Q06187); assay: Binding affinity to full length BTK (unknown origin) assessed as dissociation constant measured at 37 degree C by TR-FRET assay
[14] = target: T3, Tyrosine-protein kinase BTK; assay: Potency index, ratio of test compound Kd to GDC-0853 Kd for full length BTK (unknown origin)
[15] = target: T2, Protein cereblon/Tyrosine-protein kinase BTK; assay: PROTAC activity at Halo-tagged CRBN/NanoLuc fusion tagged BTK transfected in HEK293 cells assessed as degradation of BTK by measuring ternary complex formation using NanoGlo substrate preincubated with proteasome inhibitor MG-132 for 30 mins followed by compound and substrate addition incubated for 2.5 hrs measured by NANOBRET assay relative to 4-((2-((S)-4-(6-((2'-(7,7-Dimethyl-1-oxo-1,3,4,6,7,8-hexahydro-2H-cyclopenta[4,5]pyrrolo[1,2-a]pyrazin-2-yl)-3'-(hydroxymethyl)-1-methyl-6-oxo-1,6-dihydro-[3,4'-bipyridin]-5-yl)amino)pyridin-3-yl)-3-methylpiperazin-1-yl)-2-oxoethyl)amino)-2-(2,6-dioxopiperidin-3-yl)isoindoline-1,3-dione; type: cell-based; set-up: scale not given: the % may be the effect or the level left
Target sequence in this assay (Q06187 2-659 limits assumed): as the sequence (Q06187 2-659 limits assumed) above
Target sequence in this assay (Q96SW2 whole entry partner): as the sequence (Q96SW2 whole entry partner) above

[16] = target: Protein cereblon (Homo sapiens, UniProt Q96SW2); assay: Inhibition of CRBN in HEK293 cells using NanoGlo substrate incubated for 2 hrs by NanoBRET assay; type: cell-based
[17] = target: T3, Tyrosine-protein kinase BTK; assay: Inhibition of BTK in HEK293 cells using NanoGlo substrate incubated for 2 hrs by NanoBRET assay; type: cell-based
[18] = test system: MINO; assay: Induction of apoptosis in human MINO cells measured after 48 hrs by Annexin-V/propidium iodide staining based flow cytometric analysis; type: functional, cell-based; conditions: dose 0.15-3000 nM
How it was run: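 Cells plated at 2 × 10^6 per well and treated 48 h at 3,000–0.15 nM (3-fold dilutions) or 1% DMSO. Harvested, washed in cold PBS, stained with Annexin V Alexa Fluor 488/propidium iodide, analysed by flow cytometry for % live, apoptotic and necrotic cells. Mean of two independent experiments.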

T3 sequence (Q06187 whole entry): as the sequence (Q06187 whole entry) above
Protein cereblon, sequence (Q96SW2 whole entry): as the sequence (Q96SW2 whole entry partner) above
Tyrosine-protein kinase CSK (Homo sapiens), sequence (P41240 2-450 limits assumed): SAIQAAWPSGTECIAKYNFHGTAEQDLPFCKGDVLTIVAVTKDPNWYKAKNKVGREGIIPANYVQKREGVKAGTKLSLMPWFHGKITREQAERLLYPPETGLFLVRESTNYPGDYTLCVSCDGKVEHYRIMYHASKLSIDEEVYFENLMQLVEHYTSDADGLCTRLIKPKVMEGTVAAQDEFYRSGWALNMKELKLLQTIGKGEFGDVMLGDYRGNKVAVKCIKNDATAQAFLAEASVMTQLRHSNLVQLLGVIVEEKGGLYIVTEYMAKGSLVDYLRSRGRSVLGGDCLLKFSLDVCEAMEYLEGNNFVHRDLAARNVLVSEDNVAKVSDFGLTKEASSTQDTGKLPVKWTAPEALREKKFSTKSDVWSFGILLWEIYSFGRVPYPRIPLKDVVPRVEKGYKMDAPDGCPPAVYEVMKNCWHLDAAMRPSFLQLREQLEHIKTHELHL
DNA-binding protein Ikaros (Homo sapiens), sequence (Q13422 whole entry): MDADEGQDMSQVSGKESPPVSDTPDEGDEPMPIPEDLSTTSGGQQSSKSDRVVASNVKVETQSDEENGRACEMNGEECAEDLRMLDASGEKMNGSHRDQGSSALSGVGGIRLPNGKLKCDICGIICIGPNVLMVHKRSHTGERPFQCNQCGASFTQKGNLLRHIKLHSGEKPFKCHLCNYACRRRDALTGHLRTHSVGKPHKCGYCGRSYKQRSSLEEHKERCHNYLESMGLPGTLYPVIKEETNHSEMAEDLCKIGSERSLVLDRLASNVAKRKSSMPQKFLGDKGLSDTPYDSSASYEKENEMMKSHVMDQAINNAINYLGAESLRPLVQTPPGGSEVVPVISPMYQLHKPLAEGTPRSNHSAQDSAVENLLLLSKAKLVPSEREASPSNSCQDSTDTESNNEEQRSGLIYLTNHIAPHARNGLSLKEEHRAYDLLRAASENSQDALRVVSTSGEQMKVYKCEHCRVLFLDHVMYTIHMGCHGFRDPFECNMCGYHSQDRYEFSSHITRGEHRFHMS
Eukaryotic peptide chain release factor GTP-binding subunit ERF3A (Homo sapiens), sequence (P15170 whole entry): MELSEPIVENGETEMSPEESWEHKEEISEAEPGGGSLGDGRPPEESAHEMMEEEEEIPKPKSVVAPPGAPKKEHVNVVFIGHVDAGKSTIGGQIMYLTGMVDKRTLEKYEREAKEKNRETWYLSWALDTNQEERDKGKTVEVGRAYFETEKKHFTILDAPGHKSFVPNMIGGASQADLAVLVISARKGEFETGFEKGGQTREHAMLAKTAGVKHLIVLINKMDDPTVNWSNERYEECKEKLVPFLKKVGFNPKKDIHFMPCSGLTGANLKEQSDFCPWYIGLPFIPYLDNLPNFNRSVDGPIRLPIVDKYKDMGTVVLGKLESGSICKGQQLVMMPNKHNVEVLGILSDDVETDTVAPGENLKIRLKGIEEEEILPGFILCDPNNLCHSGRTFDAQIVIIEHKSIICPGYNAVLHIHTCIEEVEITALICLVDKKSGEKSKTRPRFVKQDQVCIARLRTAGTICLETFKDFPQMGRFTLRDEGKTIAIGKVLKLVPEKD
Tyrosine-protein kinase FRK (Homo sapiens), sequence (P42685 whole entry): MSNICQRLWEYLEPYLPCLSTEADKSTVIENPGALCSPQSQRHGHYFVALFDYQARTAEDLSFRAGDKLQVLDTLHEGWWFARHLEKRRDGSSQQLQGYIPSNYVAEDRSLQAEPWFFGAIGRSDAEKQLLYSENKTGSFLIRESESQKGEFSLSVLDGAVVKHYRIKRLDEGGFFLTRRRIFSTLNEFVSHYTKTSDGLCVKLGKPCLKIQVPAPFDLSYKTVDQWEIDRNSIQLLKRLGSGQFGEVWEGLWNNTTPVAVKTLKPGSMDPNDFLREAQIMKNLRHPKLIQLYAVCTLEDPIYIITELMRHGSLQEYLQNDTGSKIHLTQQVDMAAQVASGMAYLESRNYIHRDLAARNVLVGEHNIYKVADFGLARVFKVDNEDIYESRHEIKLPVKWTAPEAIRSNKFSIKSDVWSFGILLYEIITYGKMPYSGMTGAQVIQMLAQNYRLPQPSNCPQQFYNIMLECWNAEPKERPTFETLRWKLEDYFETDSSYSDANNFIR
Zinc finger protein Aiolos (Homo sapiens), sequence (Q9UKT9 whole entry): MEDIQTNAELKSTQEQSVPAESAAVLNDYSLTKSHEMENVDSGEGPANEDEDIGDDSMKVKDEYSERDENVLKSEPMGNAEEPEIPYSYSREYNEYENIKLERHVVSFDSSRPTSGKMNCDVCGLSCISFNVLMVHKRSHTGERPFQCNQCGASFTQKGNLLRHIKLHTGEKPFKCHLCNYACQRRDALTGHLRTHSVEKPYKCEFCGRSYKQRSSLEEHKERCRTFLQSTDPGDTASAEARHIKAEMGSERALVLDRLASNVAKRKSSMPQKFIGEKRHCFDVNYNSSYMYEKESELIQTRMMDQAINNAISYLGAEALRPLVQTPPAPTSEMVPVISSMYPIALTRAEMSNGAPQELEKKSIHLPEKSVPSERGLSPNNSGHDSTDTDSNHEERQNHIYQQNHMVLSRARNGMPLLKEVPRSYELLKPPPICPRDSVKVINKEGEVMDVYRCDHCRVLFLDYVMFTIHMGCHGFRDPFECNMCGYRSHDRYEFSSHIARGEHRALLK

Row | Compound | Emax [9] | DC50 [10] | DC50 [11] | Emax [12] | other results
1 | Nc1ncnc2c1c(-c1ccc(Oc3ccccc3)cc1)nn2[C@@H]1CCCN(C(=O)c2cn(CCOCCOCCOCCNc3cccc4c3C(=O)N(C3CCC(=O)NC3=O)C4=O)nn2)C1 (some centres undefined) | – | – | – | – | Activity [1]: Active; IC50 [2]: 15 nM; Activity [3]: inactive; IC50 [4]: 10.4 nM; Activity [5]: Active; Activity [6]: Active; Activity [7]: Active; Activity [8]: Active
2 | C[C@H]1CN(C(=O)CCCNc2cccc3c2C(=O)N(C2CCC(=O)NC2=O)C3=O)CCN1c1ccc(Nc2cc(-c3ccnc(N4CCn5c(cc6c5CC(C)(C)C6)C4=O)c3CO)cn(C)c2=O)nc1 (some centres undefined) | 97.4% | 0.9 nM | 1 nM | 95.7% | –
3 | Nc1ncnc2c1c(-c1ccc(Oc3ccccc3)cc1)nn2C1CCN(CCOCCOCC(=O)Nc2ccc3c(c2)C(=O)N(C2CCC(=O)NC2=O)C3=O)CC1 (centres undefined) | – | – | – | – | IC50 [2]: 12 nM; IC50 [4]: 100 nM
4 | Cc1c(NC(=O)c2ccc(C(C)(C)C)cc2)cccc1-c1cn(C)c(=O)c(Nc2ccc(C(=O)N3CCN(CCCCCCNC(=O)CNc4cccc5c4C(=O)N(C4CCC(=O)NC4=O)C5=O)CC3)cc2)n1 (centres undefined) | – | – | – | – | IC50 [2]: 5.1 nM; IC50 [4]: 10.9 nM
5 | C[C@H]1CN(C(=O)CCCCCCOCCOCC(=O)Nc2cccc3c2C(=O)N(C2CCC(=O)NC2=O)C3=O)CCN1c1ccc(Nc2cc(-c3ccnc(N4CCn5c(cc6c5CC(C)(C)C6)C4=O)c3CO)cn(C)c2=O)nc1 (some centres undefined) | 97.7% | 6.6 nM | – | 97.1% | –
6 | C[C@H]1CN(C(=O)CCOCCOCCNc2cccc3c2C(=O)N(C2CCC(=O)NC2=O)C3=O)CCN1c1ccc(Nc2cc(-c3ccnc(N4CCn5c(cc6c5CC(C)(C)C6)C4=O)c3CO)cn(C)c2=O)nc1 (some centres undefined) | 95.1% | 1.3 nM | 4.1 nM | 96.1% | –
7 | C[C@H]1CN(C(=O)CNc2ccc3c(c2)C(=O)N(C2CCC(=O)NC2=O)C3=O)CCN1c1ccc(Nc2cc(-c3ccnc(N4CCn5c(cc6c5CC(C)(C)C6)C4=O)c3CO)cn(C)c2=O)nc1 (some centres undefined) | 97.6% | 0.9 nM | 0.8 nM | 97.3% | –
8 | C[C@H]1CN(C(=O)c2cccc3c2C(=O)N(C2CCC(=O)NC2=O)C3=O)CCN1c1ccc(Nc2cc(-c3ccnc(N4CCn5c(cc6c5CC(C)(C)C6)C4=O)c3CO)cn(C)c2=O)nc1 (some centres undefined) | 30% | > 3000 nM | > 3000 nM | 30.1% | Kd [13]: 0.86 nM; Ratio [14]: 3; Activity [15]: 0%; IC50 [16]: 7000 nM; IC50 [17]: 320 nM
9 | Cn1cc(-c2ccnc(N3CCn4c(cc5c4CC(C)(C)C5)C3=O)c2CO)cc(Nc2ccc(N3CCN(C(=O)CCCCCCOCCOCC(=O)Nc4cccc5c4C(=O)N(C4CCC(=O)NC4=O)C5=O)CC3)cn2)c1=O (centres undefined) | 98.8% | 4 nM | 7.2 nM | 98.3% | –
10 | Cn1cc(-c2ccnc(N3CCn4c(cc5c4CC(C)(C)C5)C3=O)c2CO)cc(Nc2ccc(N3CCN(CCCCCCOCCOCC(=O)Nc4cccc5c4C(=O)N(C4CCC(=O)NC4=O)C5=O)CC3)cn2)c1=O (centres undefined) | 97.7% | 5.3 nM | 6.8 nM | 97.2% | –
11 | Cn1cc(-c2ccnc(N3CCn4c(cc5c4CC(C)(C)C5)C3=O)c2CO)cc(Nc2ccc(N3CCN(C(=O)CCCCCCNc4cccc5c4C(=O)N(C4CCC(=O)NC4=O)C5=O)CC3)cn2)c1=O (centres undefined) | 98% | 2 nM | 3.5 nM | 96.9% | –
12 | C[C@H]1CN(C(=O)CCCCCCCCCCCNc2cccc3c2C(=O)N(C2CCC(=O)NC2=O)C3=O)CCN1c1ccc(Nc2cc(-c3ccnc(N4CCn5c(cc6c5CC(C)(C)C6)C4=O)c3CO)cn(C)c2=O)nc1 (some centres undefined) | 89.8% | 113 nM | 348 nM | 89% | Kd [13]: 107 nM; Ratio [14]: 300; Activity [15]: 75%; IC50 [16]: 5000 nM; IC50 [17]: 3200 nM
13 | C[C@H]1CN(C(=O)CCCCCCCCCNc2cccc3c2C(=O)N(C2CCC(=O)NC2=O)C3=O)CCN1c1ccc(Nc2cc(-c3ccnc(N4CCn5c(cc6c5CC(C)(C)C6)C4=O)c3CO)cn(C)c2=O)nc1 (some centres undefined) | 97.1% | 31.2 nM | 32.1 nM | 94% | –
14 | C[C@H]1CN(CCCCCCOCCOCC(=O)Nc2cccc3c2C(=O)N(C2CCC(=O)NC2=O)C3=O)CCN1c1ccc(Nc2cc(-c3ccnc(N4CCn5c(cc6c5CC(C)(C)C6)C4=O)c3CO)cn(C)c2=O)nc1 (some centres undefined) | 96.9% | 7 nM | 9.7 nM | 95.6% | –
15 | Nc1cccc2c1C(=O)N(C1CCC(=O)NC1=O)C2=O (centres undefined) | – | – | – | – | Activity [18]: Dose-Dependent Effect
16 | C[C@H]1CN(C(=O)CCCCCCNc2cccc3c2C(=O)N(C2CCC(=O)NC2=O)C3=O)CCN1c1ccc(Nc2cc(-c3ccnc(N4CCn5c(cc6c5CC(C)(C)C6)C4=O)c3CO)cn(C)c2=O)nc1 (some centres undefined) | 97% | 3.2 nM | 3.3 nM | 95% | –
17 | C[C@H]1CN(C(=O)CNc2cccc3c2CN(C2CCC(=O)NC2=O)C3=O)CCN1c1ccc(Nc2cc(-c3ccnc(N4CCn5c(cc6c5CC(C)(C)C6)C4=O)c3CO)cn(C)c2=O)nc1 (some centres undefined) | 89.2% | 3.6 nM | 4.6 nM | 89.8% | –
